Assay results as given in ChEMBL document CHEMBL3297691, “Development and bioorthogonal activation of palladium-labile prodrugs of gemcitabine” (J Med Chem, 2014).
Activity calls are given as the source filed them. The calls are words filed in the database; no cut-off is given here.

Experiments:
Danio rerio = species: Danio rerio; test: Prodrug conversion in zebrafish yolk assessed as formation of rhodamine 110 at 5 uM after 24 hrs by fluorescence microscopic analysis in presence of palladium-resins; conditions: in vivo
[1] = Cytotoxicity against human MIAPaCa2 cells after 5 days by PrestoBlue assay; type: functional, cell-based; conditions: MIA PaCa-2, 96 h, in the assay text read “4 days” for “5 days”
[2] = Cytotoxicity against human BxPC3 cells after 4 days by PrestoBlue assay; conditions: BXPC-3, 96 h
[3] = Prodrug conversion in phosphate buffered saline assessed as compound retention time at 100 uM after 6 to 24 hrs by HPLC analysis in presence of palladium-resins; type: physicochemical; conditions: buffer
Outline: (§1)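 Prodrug at 100 μM in PBS (300 mOsm/kg, pH 7.4) was shaken at 1400 rpm and 37 °C with Pd0-resins (1 mg/mL, 4.4% w/w Pd; [Pd0] 400 μM). Samples were taken at 0, 6 and 24 h for reverse-phase HPLC with UV at 280 nm: water/acetonitrile with 0.1% formic acid, 95:5 to 5:95 over 3 min.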

BXPC-3 [4] = test: Cytotoxicity against human BxPC3 cells at 100 nM after 5 days by PrestoBlue assay in presence of palladium-resins; type: functional, cell-based
Outline: (§2)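 BxPC-3 (RPMI; 2,500 cells/well) or Mia PaCa-2 (DMEM; 1,000 cells/well) in 10% FBS and 2 mM L-glutamine were grown 48 h, then given fresh medium with compound (3, 10, 30, 100, 300 nM), with or without Pd0-resins (0.67 mg/mL), in 0.1% DMSO. After 5 days at 37 °C and 5% CO2, PrestoBlue (10% v/v) was added for 60 min; fluorescence ex 540/em 590 nm, normalized to DMSO wells; n = 3.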

[5] = Cytotoxicity against human BxPC3 cells after 5 days by PrestoBlue assay; type: functional, cell-based; conditions: BXPC-3, 96 h, in the assay text read “4 days” for “5 days”
[6] = Prodrug conversion in phosphate buffered saline assessed as gemcitabine retention time at 100 uM after 6 to 24 hrs by HPLC analysis in presence of palladium-resins; type: physicochemical; conditions: buffer
Outline: as §1

[7] = Toxicity in human BxPC3 cells assessed as cell growth at 30 nM up to 120 hrs by IncuCyte ZOOM analysis; type: cell-based; conditions: bxpc-3, 120 h, 0.03 µM
Outline: (§3)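 BxPC-3 cells in RPMI with 10% FBS and 2 mM L-glutamine were treated once at 30 nM. Wells were imaged every 3 h for 5 d (120 h) by IncuCyte ZOOM inside the incubator (37 °C, 5% CO2). Confluence came from image analysis; n = 3, ± SD.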

BXPC-3 [8] = test: Cytotoxicity against human BxPC3 cells at 10 to 100 nM after 5 days by PrestoBlue assay in presence of palladium-resins; type: functional, cell-based
Outline: as §2

[9] = Cytotoxicity against human MIAPaCa2 cells at 30 to 300 nM after 5 days by PrestoBlue assay; type: cell-based; conditions: mia paca-2, 120 h, 0.3 µM
Outline: as §2

[10] = Cytotoxicity against human BxPC3 cells at 10 to 100 nM after 5 days by PrestoBlue assay; type: cell-based; conditions: bxpc-3, 120 h, 0.1 µM
Outline: as §2

[11] = Prodrug conversion in phosphate buffered saline assessed as formation of gemcitabine at 100 uM after 24 hrs by HPLC analysis in presence of palladium-resins; type: physicochemical; conditions: buffer
Outline: as §1

[12] = Prodrug conversion in phosphate buffered saline assessed as half life of formation of gemcitabine at 100 uM by HPLC analysis in presence of palladium-resins; type: physicochemical; conditions: buffer
[13] = Toxicity in human MIAPaCa2 cells assessed as induction of DNA damage by measuring phosphorylated gamma-H2AX level at 300 nM after 24 hrs by immunofluorescence analysis; type: cell-based; conditions: mia paca-2, 24 h, 0.3 µM
Outline: (§4)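 Mia PaCa-2 cells (2,000/well, DMEM) were grown 48 h, then treated 24 h at 300 nM in 0.1% DMSO, with or without Pd0-resins (0.67 mg/mL). The prodrug–resin mix was preincubated 24 h at 37 °C before addition. Cells were fixed in 4% paraformaldehyde and permeabilized with 0.1% Triton X-100. Staining used rabbit anti-phospho-H2AX Ser139 (1:400, 1 h, RT), then Alexa 488 secondary, Hoechst and phalloidin. Imaged by confocal microscopy.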

MIA PaCa-2 = test: Cytotoxicity against human MIAPaCa2 cells at 30 to 300 nM after 5 days by PrestoBlue assay in presence of palladium-resins; type: functional, cell-based
Outline: as §2

BXPC-3 [14] = test: Cytotoxicity against human BxPC3 cells at 30 nM up to 120 hrs by IncuCyte ZOOM analysis; type: functional, cell-based
Outline: as §3

[15] = Toxicity in human MIAPaCa2 cells assessed as induction of DNA damage by measuring phosphorylated gamma-H2AX level at 300 nM after 24 hrs by immunofluorescence analysis in presence of palladium-resins; type: cell-based; conditions: mia paca-2, 24 h, 0.3 µM
Outline: as §4

[16] = Cytotoxicity against human MIAPaCa2 cells after 4 days by PrestoBlue assay; conditions: MIA PaCa-2, 96 h

O=C(Nc1ccc2c(c1)Oc1cc(NC(=O)OCc3ccccc3)ccc1C21OC(=O)c2ccccc21)OCc1ccccc1
Drug metabolism (Danio rerio): metabolite_notdetected

O=C(Nc1ccn([C@H]2O[C@H](CO)[C@@H](O)C2(F)F)c(=O)n1)OCc1ccccc1
EC50 [1]: 94 nM
EC50 [2]: 253 nM
Retention_time [3]: 2.96 min
Activity (BXPC-3 [4]): inactive

Nc1ccn([C@H]2O[C@H](COC(=O)OCc3ccccc3)[C@@H](O)C2(F)F)c(=O)n1
EC50 [5]: 12 nM
EC50 [1]: 29 nM

Nc1ccn([C@@H]2O[C@H](CO)[C@@H](O)C2(F)F)c(=O)n1 [GEMCITABINE]
Retention_time [6]: 0.93 min
EC50 [5]: 10 nM
EC50 [1]: 2000 nM

C#CCOC(=O)Nc1ccn([C@H]2O[C@H](CO)[C@@H](O)C2(F)F)c(=O)n1
Activity [7]: 100%
Activity (BXPC-3 [8]): Active
EC50 [5]: 237 nM
Activity [9]: Non-toxic
Activity [10]: Non-toxic
Drug metabolism [11]: Active
t1/2 [12]: < 6 h
Activity [13]: Non-toxic
Activity (MIA PaCa-2): Active
Activity (BXPC-3 [14]): Active
EC50 [1]: 1400 nM
Activity [15]: Toxic
Retention_time [3]: 2.45 min
Activity (BXPC-3 [4]): Active

C=CCOC(=O)Nc1ccn(C2O[C@H](CO)[C@@H](O)C2(F)F)c(=O)n1 (single isomer, unassigned)
Activity [7]: 100%
Activity (BXPC-3 [8]): Active
Activity [9]: Non-toxic
Activity [10]: Non-toxic
Drug metabolism [11]: Active
Activity (MIA PaCa-2): Active
Activity (BXPC-3 [14]): Active
EC50 [1]: 900 nM
EC50 [2]: 335 nM
Retention_time [3]: 2.56 min
Activity (BXPC-3 [4]): Active

C=CCOC(=O)OC[C@H]1O[C@H](n2ccc(N)nc2=O)C(F)(F)[C@@H]1O
EC50 [5]: 22 nM
EC50 [1]: 27 nM

C#CCOC(=O)OC[C@H]1O[C@H](n2ccc(N)nc2=O)C(F)(F)[C@@H]1O
EC50 [16]: 45 nM
EC50 [5]: 13 nM

C#CCOC(=O)Nc1ccc2c(c1)Oc1cc(NC(=O)OCC#C)ccc1C21OC(=O)c2ccccc21
Drug metabolism (Danio rerio): metabolite_detected
